Screening data deposited in PubChem BioAssay by several laboratories.
m5-HT2A agonist = activates the mouse 5-HT2A serotonin receptor | hit rate 0.66% among 360,000 | CHO-K1 mHTR2A beta-arrestin complementation, luminescence; percent of 30 µM serotonin response | AID 624169 | activation, % at 7.6 µM;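 active = activation above a run cutoff, the mean activation of all tested compounds plus 3 SD, cut at about 14% in these data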
MC4R barr agon = agonists of human melanocortin 4 receptor (MC4R) beta-arrestin; P32245; U2OS MC4R beta-arrestin complementation, luminescence; percent of melanotan II response, DMSO zero; activation, % at 8.9 µM; hit rate 0.98% among 360,000;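 active = activation above a per-plate cutoff, the mean activation of sample wells on that plate plus 3 SD, cut at about 8% in these data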
TMEM16A inh = blocks the mouse calcium-activated chloride channel TMEM16A. Q8BHY3. hit rate 1.2% among 310,000. normalized B-score (activity score, 25-100; higher = stronger inhibition) at 10 µM. AID 588511. HEK293 TMEM16A/YFP iodide influx fluorescence, ionomycin;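 active = ratio plate-corrected score three or more library SD toward inhibition, starting fluorescence score within five deviations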;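 note: score derived from kinetic fluorescence span divided by baseline fluorescence per well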
ANO1 activ = activates or potentiates the mouse TMEM16A chloride channel | HEK293 TMEM16A/YFP-H148Q/I152L, iodide quench fluorescence; stronger effect = lower value | Q8BHY3 | hit rate 0.3% among 340,000 | B-score at 10 µM | AID 623877;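 active = fluorescence-ratio B-score plate-corrected deviation score at least 3 library SD below zero, with starting fluorescence score within 5 deviations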;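 note: channel opened by trigger with iodide after compound preincubation; score built on the fluorescence ratio of max minus min over baseline; more negative score means more quench and so TMEM16A activation or potentiation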
beta cell repl = induces beta-cell replication in MIN6 cells. AID 2380. MIN6 cells proliferation, ATPlite luminescence, 48 h; cells starved in 0.2% serum; 100% = growth in 10% serum. hit rate 0.29% among 330,000. proliferation, % at 10 µM;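 active = compounds whose signal lies at least 3.5 SD above the mean of all wells on their plate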
MC4R antagonist = human MC4R antagonism in cAMP assay; inhibition, % at 6.5 µM; MC4R-expressing cells, MTII-stimulated cAMP, LANCE TR-FRET; hit rate 0.48% among 360,000;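 active = inhibition above its plate's cutoff, the mean of tested wells on that plate plus 3 SD, cut at about 29% in these data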
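Material: U2OS-MC4R stable cell line | Reagent: Melanotan II challenge after compound preincubation | Doses: One concentration, 6.5 µM nominal | Incubation: 30-min compound preincubation, 1-h Melanotan II challenge, 1-h detection, room temperature | Signal: TR-FRET cAMP assay | Replicates: One well per compound, no replicates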
TMEM16A reconf = re-confirmation of mouse TMEM16A chloride channel inhibitors; shares compounds with TMEM16A inh; hit rate 39% among 2,300; inhibition, % at 10 µM; HEK293 TMEM16A/YFP-H148Q, iodide quench fluorescence; ionomycin added to raise cell calcium;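 active = mean duplicate percent inhibition, scaled so buffer wells are 0 and the reference blocker 100, over three buffer SD above buffer mean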
HEK293 Ca mobil = counter-screen for TMEM16A inhibitors: effect on calcium mobilization; shares compounds with TMEM16A inh; TMEM16A/YFP HEK293, Fluo4 calcium mobilization; calcium response (% of ionomycin), % at 10 µM; hit rate 2% among 2,300; AID 652231;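 active = duplicate-averaged calcium signal over 20% of the ionomycin maximum, relative to buffer baseline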;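 note: each well's signal is peak minus trough fluorescence divided by its pre-addition baseline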
YFP-HEK293 quench = parental YFP-HEK293 iodide quench counter-screen activity; shares compounds with TMEM16A inh; ionomycin; YFP ratio F(max-min)/F0 at 10 µM; 2,300 tested, under 10 active; AID 652233;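 active = yellow fluorescent protein signal ratio exceeding the buffer control mean by over 5 SD of those controls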;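 note: ratio is mean of duplicate wells from kinetic YFP trace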
ClC-1 rat inh = rat ClC-1 inhibition, TMEM16A specificity screen; shares compounds with TMEM16A inh; CHO ClC-1-YFP, iodide influx fluorescence quench; iodide control reads 0, buffer control 100; ratio percent, % at 10 µM; 2,300 tested, under 10 active;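 active = duplicate-mean ratio percent above the mean of iodide-only control wells, which defines zero, plus 5 of their SD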;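 note: higher percent means stronger block of ClC-1 iodide influx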
Of the large screens only hits and unclear results are named; the others gave an inactive call (follow-up assays come after a bar, where shown). Most compounds without a hit are left out; they make up all but 3.4% or so of the library.

CN(Cc1cn(Cc2cccc(Cl)c2)nn1)C1CN(Cc2cn(Cc3cccc(Cl)c3)nn2)S(=O)(=O)C1 (centres undefined)	none (no result: MC4R barr agon, TMEM16A inh, ANO1 activ, beta cell repl, MC4R antagonist)
CC(C)Sc1nc(N2CCOCC2)c2c(c1C#N)CC(C)(C)SC2	none
CCNS(=O)(=O)c1ccc(NC(=O)Nc2cc(C)ccc2OC)cc1	TMEM16A inh 25 | TMEM16A reconf inactive | HEK293 Ca mobil inactive | YFP-HEK293 quench inactive | ClC-1 rat inh inactive
Cc1ccc(S(=O)(=O)N(Cc2ccc(F)cc2)Cc2ccco2)cc1	TMEM16A inh 100 | TMEM16A reconf inactive | HEK293 Ca mobil inactive | YFP-HEK293 quench inactive | ClC-1 rat inh inactive
COc1ccc([C@@H]2CC=C(C(=O)O)[C@H](c3ccc(F)cc3)N2S(=O)(=O)c2ccc(C)cc2)cc1OC	none
CC12CC(c3ccccc3O1)N(C(=O)c1ccco1)C(=S)N2c1ccc(F)cc1 (centres undefined)	none | TMEM16A reconf inactive | HEK293 Ca mobil inactive | YFP-HEK293 quench inactive | ClC-1 rat inh inactive
Cc1oc2c(c(C)cc3oc(=O)c(CC(=O)NCCCO)c(C)c32)c1C	none | TMEM16A reconf inactive | HEK293 Ca mobil inactive | YFP-HEK293 quench inactive | ClC-1 rat inh inactive
Cc1ccc(NC(=S)NCCSc2ccc(Cl)cc2)cc1	none
CCCCNC(=O)C1(C)CCN1C(=O)c1ccc2ccccc2n1 (centres undefined)	none (no result: TMEM16A inh, ANO1 activ, beta cell repl)
Cc1ccc(-c2nc3ccc(C(=O)O)cc3nc2-c2ccc(C)cc2)cc1	TMEM16A inh 25 | TMEM16A reconf inactive | HEK293 Ca mobil inactive | YFP-HEK293 quench inactive | ClC-1 rat inh inactive
Nc1nc(CN2CCN(c3ccccc3)CC2)nc(Nc2ccc(Cl)cc2)n1	TMEM16A inh 25 | TMEM16A reconf inactive | HEK293 Ca mobil inactive | YFP-HEK293 quench inactive | ClC-1 rat inh inactive
COc1ccc(Cc2nc(-c3ccc(-n4cccc4)cc3)no2)cc1OC	TMEM16A inh 100 | TMEM16A reconf inactive | HEK293 Ca mobil inactive | YFP-HEK293 quench inactive | ClC-1 rat inh inactive
CCC(C)N1C(=O)c2ccccc2C1C(=O)NC1CCCCCC1 (centres undefined)	TMEM16A inh 25 | TMEM16A reconf inactive | HEK293 Ca mobil inactive | YFP-HEK293 quench inactive | ClC-1 rat inh inactive
CC(C)(C)c1ccc(C(=O)N2CCC2(C)C(=O)Nc2cccc3ncccc23)cc1 (centres undefined)	none (no result: TMEM16A inh, ANO1 activ, beta cell repl)
CN(C)c1ccc(CNn2cnnc2SCC(=O)NC(C)(C)C)cc1	none
CC(C)c1ccc(NC(=O)Nc2nc(C(N)COCc3ccccc3)cs2)cc1 (centres undefined)	none (no result: TMEM16A inh, ANO1 activ, beta cell repl)
CCCc1[nH]nc2c1C1(CCOC1C)C(C#N)=C(N)O2 (centres undefined)	TMEM16A inh 25 | TMEM16A reconf inactive | HEK293 Ca mobil inactive | YFP-HEK293 quench inactive | ClC-1 rat inh inactive
O=C(C1CCCCN1S(=O)(=O)c1ccccc1)N1CCN(Cc2ccccc2)CC1 (centres undefined)	TMEM16A inh 25 | TMEM16A reconf inactive | HEK293 Ca mobil inactive | YFP-HEK293 quench inactive | ClC-1 rat inh inactive
COc1ccc(NC(=O)c2cccnc2C(=O)O)c(OC)c1	none | TMEM16A reconf inactive | HEK293 Ca mobil inactive | YFP-HEK293 quench inactive | ClC-1 rat inh inactive
N#Cc1ccccc1COC(=O)c1cccc(S(=O)(=O)N2CCCC2)c1	none (no result: TMEM16A inh)
C/C=C1\COC(C(=O)NCc2cccc(OC)c2OC)(C(F)(F)F)C=C1C=C1CCCCC1 (centres undefined)	TMEM16A inh 25 | TMEM16A reconf inactive | HEK293 Ca mobil inactive | YFP-HEK293 quench inactive | ClC-1 rat inh inactive
O=S1(=O)CC(N2CCC(Cc3ccccc3)CC2)CN1C1CCCCC1 (centres undefined)	none (no result: MC4R barr agon, TMEM16A inh, ANO1 activ, beta cell repl, MC4R antagonist)
Cc1cc(C)cc(N(CCC#N)C(=O)CSc2ncnc3sccc23)c1	none (no result: TMEM16A inh)
